Test results taken from ChEMBL document CHEMBL1131231, “New azole antifungals. 2. Synthesis and antifungal activity of heterocyclecarboxamide derivatives of 3-amino-2-aryl-1-azolyl-2-butanol” (1998).
≈ marks a conversion by molar mass, not a printed value.

Columns and labels:
Assay type in all cases: functional
Candida albicans [1] = experiment: In vivo antifungal activity against murine candidosis model after peroral administration with 0.5 mg/kg at various time intervals. (percent protection for 100% mortality with untreated group); conditions: route oral
Procedure, shortened: (§1)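 Male mice, groups of 10, infected iv with 0.2 mL Candida albicans at (2–8) × 10⁷ cfu/mL. Oral suspension in 1% Tween + 0.2% carboxymethylcellulose in water, given 1, 4 and 24 h post-infection; vehicle controls and a fluconazole group at the same dose. Survival scored on days 1, 2, 3, 5, 7, 9, reported as % surviving on the day untreated, or fluconazole-treated, mortality reached 100%.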

Candida albicans [2] = experiment: In vivo antifungal activity against murine candidosis model after peroral administration with 0.5 mg/kg at various time intervals. (percent protection for 100% mortality with fluconazole-treated group.); conditions: route oral; procedure, shortened: as §1
[3] = The compound was tested in vitro for antifungal activity against 10 yeasts.
Procedure, shortened: (§2)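 Agar dilution on Kimmig's agar with 0.5% glycerol; ATCC or clinical isolates, inocula at 10⁵ cfu/mL. Drugs from 800 μg/mL stock in 50% ethanol, 2-fold serial dilutions 80 to 0.03 μg/mL in plates. Incubated 25 °C, 48 h for yeasts, 120 h for filamentous fungi. Value is geometric mean of MICs (μg/mL); >80 taken as 160, ≤0.03 as 0.03.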

[4] = The compound was tested in vitro for antifungal activity against 6 filamentous fungi.; procedure, shortened: as §2

SMILES | Protection (Candida albicans [1]) [%] | Protection (Candida albicans [2]) [%] | MIC [3] [µg/mL] | MIC [4] [µg/mL]
Cc1oc(-c2ccc(Cl)cc2)cc1C(=O)N[C@H](C)[C@](O)(Cn1cncn1)c1ccc(F)cc1F | 100 | 0 | 0.9 (≈ 1.85 µM) | 10 (≈ 20.5 µM)
Cc1nc(-c2ccc(C#N)cc2)sc1C(=O)N[C@H](C)[C@](O)(Cn1cncn1)c1ccccc1F | 100 | 60 | 1.5 (≈ 3.15 µM) | 5 (≈ 10.5 µM)
CCC(C)n1ncn(-c2ccc(N3CCN(c4ccc(OC[C@@H]5CO[C@@](Cn6cncn6)(c6ccc(Cl)cc6Cl)O5)cc4)CC3)cc2)c1=O (stereo not given in full) [ITRACONAZOLE] | 0 | 0 | 5.2 (≈ 7.37 µM) | 63 (≈ 89.3 µM)
C[C@@H](NC(=O)c1ccc(C(F)(F)F)cc1)[C@](O)(Cn1cncn1)c1ccc(F)cc1F | 100 | 100 | 4.6 (≈ 10.4 µM) | 22 (≈ 50 µM)
Cc1nc(S(=O)(=O)c2ccc(Cl)cc2)sc1C(=O)N[C@H](C)[C@](O)(Cn1cncn1)c1ccc(F)cc1F | 0 | 0 | 7.6 (≈ 13.4 µM) | > 80
Cc1nc(C)c(C(=O)N[C@H](C)[C@](O)(Cn2cncn2)c2ccc(F)cc2F)s1 | 0 | 0 | 19 (≈ 46.6 µM) | > 80
C[C@@H](NC(=O)c1ccc(-c2ccc(Cl)cc2)cc1)[C@](O)(Cn1cncn1)c1ccc(F)cc1F | 100 | 100 | 0.3 (≈ 0.621 µM) | 18 (≈ 37.3 µM)
Cc1nc(-c2ccc(Cl)cc2)sc1C(=O)N[C@H](C)[C@](O)(Cn1cncn1)c1ccc(F)cc1F | 100 | 100 | 0.8 (≈ 1.59 µM) | 1.2 (≈ 2.38 µM)
Cc1nc(COc2ccc(Cl)cc2)sc1C(=O)N[C@H](C)[C@](O)(Cn1cncn1)c1ccc(F)cc1F | 30 | 0 | 0.6 (≈ 1.12 µM) | 2.9 (≈ 5.43 µM)
C[C@@H](NC(=O)c1ccc(Cl)cc1)[C@](O)(Cn1cncn1)c1ccc(F)cc1F | 0 | 0 | 3.9 (≈ 9.59 µM) | 11 (≈ 27 µM)
C[C@@H](NC(=O)c1nc(-c2ccc(Cl)cc2)no1)[C@](O)(Cn1cncn1)c1ccc(F)cc1F | 80 | 10 | 2.1 (≈ 4.42 µM) | 80 (≈ 168 µM)
C[C@@H](n1ncn(-c2ccc(OCC(F)(F)C(F)F)cc2)c1=O)[C@](O)(Cn1cncn1)c1ccc(F)cc1F | 100 | 100 | 2.6 (≈ 4.79 µM) | 8.9 (≈ 16.4 µM)
Cc1nc(-c2ccc(C#N)cc2)sc1C(=O)N[C@H](C)[C@](O)(Cn1cncn1)c1ccc(C(F)(F)F)cc1 | 0 | 0 | 2 (≈ 3.8 µM) | > 80
Cc1nc(-c2ccc(C(F)(F)F)cc2)sc1C(=O)N[C@H](C)[C@](O)(Cn1cncn1)c1ccc(F)cc1F | 100 | 100 | 0.9 (≈ 1.67 µM) | 2.2 (≈ 4.09 µM)
C[C@@H](NC(=O)c1scc(S(=O)(=O)c2ccc(Cl)cc2)c1N)[C@](O)(Cn1cncn1)c1ccc(F)cc1F | 20 | 0 | 1 (≈ 1.76 µM) | 10 (≈ 17.6 µM)
Cc1nc(-c2ccc(C(C)(C)C)cc2)sc1C(=O)N[C@H](C)[C@](O)(Cn1cncn1)c1ccc(F)cc1F | 0 | 0 | 2.1 (≈ 4 µM) | 8.9 (≈ 16.9 µM)
C[C@@H](NC(=O)c1ccn(-c2ccc(Cl)cc2)c1)[C@](O)(Cn1cncn1)c1ccc(F)cc1F | 0 | 0 | 1.2 (≈ 2.54 µM) | 17 (≈ 36 µM)
C[C@@H](NC(=O)c1sc(-c2ccc(Cl)cc2)cc1N)[C@](O)(Cn1cncn1)c1ccc(F)cc1F | 0 | 0 | 0.6 (≈ 1.19 µM) | 22 (≈ 43.7 µM)

SMILES | Protection (Candida albicans [1]) [%] | Protection (Candida albicans [2]) [%] | MIC [3] [µg/mL] | MIC [4] [µg/mL]
Cc1nc(Oc2ccc(Cl)cc2)sc1C(=O)N[C@H](C)[C@](O)(Cn1cncn1)c1ccc(F)cc1F | 10 | 0 | 1.5 (≈ 2.88 µM) | 4 (≈ 7.69 µM)
Cc1nc(-c2ccc(Cl)cc2)oc1C(=O)N[C@H](C)[C@](O)(Cn1cncn1)c1ccc(F)cc1F | 40 | 0 | 3.7 (≈ 7.58 µM) | 40 (≈ 82 µM)
C[C@@H](NC(=O)c1cccc(-c2ccc(Cl)cc2)c1)[C@](O)(Cn1cncn1)c1ccc(F)cc1F | 40 | 0 | 0.3 (≈ 0.621 µM) | > 80
Cc1nc(-c2ccc(OC(F)(F)F)cc2)sc1C(=O)N[C@H](C)[C@](O)(Cn1cncn1)c1ccc(F)cc1F | 100 | 100 | 1.3 (≈ 2.35 µM) | 1.6 (≈ 2.89 µM)
C[C@@H](NC(=O)c1csc(-c2ccc(Cl)cc2)n1)[C@](O)(Cn1cncn1)c1ccc(F)cc1F | 0 | 0 | 4.5 (≈ 9.18 µM) | > 80
C[C@@H](NC(=O)c1ccc(-c2ccc(C#N)cc2)s1)[C@](O)(Cn1cncn1)c1ccc(F)cc1F | 100 | 100 | 0.8 (≈ 1.67 µM) | > 80
C[C@@H](NC(=O)c1nc(-c2ccc(Cl)cc2)ns1)[C@](O)(Cn1cncn1)c1ccc(F)cc1F | 10 | 0 | 11 (≈ 22.4 µM) | > 80
C[C@@H](NC(=O)c1sc(-c2ccc(C#N)cc2)nc1C(F)(F)F)[C@](O)(Cn1cncn1)c1ccc(F)cc1F | 100 | <50 | 2.9 (≈ 5.29 µM) | 28 (≈ 51 µM)
Cc1nc(-c2ccc(Br)cc2)sc1C(=O)N[C@H](C)[C@](O)(Cn1cncn1)c1ccc(F)cc1F | 100 | 90 | 0.6 (≈ 1.09 µM) | 1.8 (≈ 3.28 µM)
Cc1cc(-c2ccc(C#N)cc2)sc1C(=O)N[C@H](C)[C@](O)(Cn1cncn1)c1ccc(F)cc1F | 100 | 70 | 0.7 (≈ 1.42 µM) | 8.9 (≈ 18 µM)
Cc1nc(-c2ccc(C(=N)NO)cc2)sc1C(=O)N[C@H](C)[C@](O)(Cn1cncn1)c1ccc(F)cc1F | 0 | 0 | 12 (≈ 22.7 µM) | 80 (≈ 152 µM)
Cc1nc(-c2ccc(C#N)cc2)sc1C(=O)N[C@H](C)[C@](O)(Cn1ccnc1)c1ccc(F)cc1F | 70 | 0 | 10 (≈ 20.3 µM) | 45 (≈ 91.2 µM)
C[C@@H](NC(=O)c1cnc(-c2ccc(Cl)cc2)s1)[C@](O)(Cn1cncn1)c1ccc(F)cc1F | 100 | 100 | 0.7 (≈ 1.43 µM) | 6.3 (≈ 12.9 µM)
C[C@@H](NC(=O)c1ccc(-c2ccc(Cl)cc2)s1)[C@](O)(Cn1cncn1)c1ccc(F)cc1F | 100 | 100 | 0.2 (≈ 0.409 µM) | 3.5 (≈ 7.16 µM)
C[C@@H](NC(=O)c1sc(-c2ccc(C3N=NN=N3)cc2)nc1C(F)(F)F)[C@](O)(Cn1cncn1)c1ccc(F)cc1F | 30 | 0 | 75 (≈ 127 µM) | > 80
Cc1nc(-c2ccc(F)cc2)sc1C(=O)N[C@H](C)[C@](O)(Cn1cncn1)c1ccc(F)cc1F | 100 | 80 | 1.1 (≈ 2.26 µM) | 1.8 (≈ 3.69 µM)
Cc1nc(-c2sc(-c3ccc(Cl)cc3)nc2C)sc1C(=O)N[C@H](C)[C@](O)(Cn1cncn1)c1ccc(F)cc1F | 10 | 0 | 1.8 (≈ 2.99 µM) | > 80
